Published values collected from several papers.
Each line is one published result; the experiments were not run side by side.
DYRK1A: Dual specificity tyrosine-phosphorylation-regulated kinase 1A (DYRK1A, Homo sapiens, UniProt Q13627)
PDGFRB: Platelet-derived growth factor receptor beta (PDGFRB, Homo sapiens, UniProt P09619)

| Compound | target | assay | setting | measurement | result |
| --- | --- | --- | --- | --- | --- |
| Nc1ncnc2c1ncn2[C@@H]1O[C@H](COP(=O)(O)OP(=O)(O)OP(=O)(O)O)[C@@H](O)[C@H]1O | Inositol-tetrakisphosphate 1-kinase (Homo sapiens, UniProt Q13572) | enzyme activity, substrate, ADP detection |  | Km | 2.7 µM |
| Clc1ccc(-c2cn[nH]c2)s1 | DYRK1A | enzyme activity, inhibitor, ADP detection | 10 µM | inhibition | 52.5% |
| COc1ccc2oc(-c3ccc4nc(N)oc4c3)c/c(=N\c3ccccc3NC(=O)CCN)c2c1 | PDGFRB | binding | 1 µM | remaining binding | 107% |
| CCCCC(=O)Nc1ccc(-c2ccc3ncn(CCC)c(=O)c3c2)cn1 | Ephrin type-A receptor 7 (EPHA7, Homo sapiens, UniProt Q15375) | binding, competition with immobilised ligand | 0.5 µM | remaining binding | 100% |
| Brc1cc(Br)c2ccncc2c1Br | DYRK1A | enzyme activity, inhibitor, ADP detection | 10 µM | inhibition | 41.5% |
| Cc1cc(F)cc2c(CCC(=O)N[C@@H]3C(=O)NC[C@H]3O)c(-c3ccc(F)cc3)[nH]c12 | Muscarinic acetylcholine receptor M3 (CHRM3, Homo sapiens, UniProt P20309) | cell-free assay | 10 µM | inhibition | 0% |
| N#Cc1ccc(NC(=O)Nc2ccccc2)cc1 | PDGFRB | cell-free assay, competition with immobilised ligand | 25 µM | remaining binding | 33% |
| Cc1cc(O)c(-c2ccc([C@@H](C)CN(C)C)cc2)c2c1[nH]c(=O)c1sccc12 | Ephrin type-B receptor 3 (EPHB3, Homo sapiens, UniProt P54753) | cell-free assay, inhibitor | 0.1 µM | inhibition | -4.48% |
| C1=C/COCc2cc(ccc2OCCN2CCCC2)Nc2nccc(n2)-c2cccc(c2)COC/1 | PDGFRB | binding | 0.1 µM | remaining binding | 32% |
| NC/C(=C\F)COc1cccc(Cn2c(=S)[nH]c(=O)c3[nH]cnc32)c1 | Neuropeptide Y receptor type 2 (NPY2R, Homo sapiens, UniProt P49146) | ligand displacement, radioligand | 10 µM | inhibition | < 50% |
| C#Cc1cc(-c2cc(Nc3nc(N[C@@H](C)c4ccc(F)cn4)ncc3Cl)n[nH]2)ccc1C=O | Homeodomain-interacting protein kinase 2 (HIPK2, Homo sapiens, UniProt Q9H2X6) | enzyme activity, inhibitor | 0.2 µM | inhibition | 40.4% |
| Nc1cc(-c2ccncc2)cs1 | DYRK1A | enzyme activity, inhibitor, ADP detection | 10 µM | inhibition | 25.6% |
| CN(C)CCOC(=O)COc1ccc(Cl)cc1 | Alpha-1D adrenergic receptor (ADRA1D, Homo sapiens, UniProt P25100) | ligand displacement, radioligand | 1 µM, cell membranes | inhibition | 0% |
